Here are results for six molecules from article PMC4972181 (Journal of medicinal chemistry, 2015).

The subject of series [1] is INSR minigene exon 11 splicing in HeLa cells expressing CUG960. The class given is cell-based, human. The conditions noted are these: for INSR mis-splicing rescue (in words): HeLa cells, CUG960 + INSR minigene.
The subject of series [2] is CUG: MBNL nuclear foci in HeLa cells transfected with CUG960. Kind of series: Fluorescent microscopy of CUG RNA nuclear foci and MBNL1 localization. The series is classed as cell-based, human. The conditions noted are these: for Effect on ribonuclear foci (in words): 50 μM pentamidine or 80 μM compound 13.
The next series is described as follows: in vitro. The conditions noted are these: human.
Series [3] can be described thus: Flow cytometry cell viability assay with propidium iodide in the DM1 cell model. The conditions noted are these: human, HeLa cells, DM1 cell model (transfected).
Series [4] relates to TNNT2 minigene exon 5 splicing in HeLa cells expressing CUG960. Kind of series: HeLa cell DM1 splicing assay, TNNT2 minigene co-transfected with CUG960. The series is classed as cell-based, human.
The next series deals with Atp2a1 exon 22 splicing. Kind of series: HSALR DM1 mouse model, Atp2a1 splicing in quadriceps muscle. The series is classed as in vivo. The conditions noted are these: HSALR mice, wild type 100 ± 0.2 %, HSALR 28 ± 2 %. In a few lines: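 Homozygous, gender-matched HSALR transgenic mice aged 10–14 wks received the test compound in 5% glucose solution by daily intraperitoneal injection for 7 d. Controls received 5% glucose injections. Mice were killed 1 d after the last dose and quadriceps was taken. RNA was reverse transcribed, PCR-amplified and run on agarose gels read by fluorimager. Inclusion was scored per individual mouse.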

In series [5] the test system is INSR minigene exon 11 splicing in HeLa cells without CUG960. Nature of the series: Control splicing experiment, INSR minigene in the absence of transfected CUG960. The class given is cell-based, human. The conditions noted are these: 80 μM; untreated range ~70% to ~80 %.
A short description of series [6]: Toxicity observed in treated HSALR mice. The series is classed as in vivo, mouse. The conditions noted are these: 10 and 20 mg/kg daily i.p. for 7 d.

Each structure is given as a SMILES string. Where two headings read alike, the source gives them in different places.

`N=C(N)c1ccc(OCCCOc2ccccc2)cc1` [Compound 2a]: the “INSR mis-splicing rescue (in words)” value in series [1] is on record as “dose-dependent rescue of mis-splicing through 60 μM”.
For `N=C(N)c1ccc(OCCCCc2ccccc2)cc1` [Compound 2b], the “INSR mis-splicing rescue (in words)” value in series [1] is listed as “little rescue was observed by 20 μM”.
For the molecule `N=C(N)c1ccc(OCCCCCOc2ccc(C(=N)N)cc2)cc1` [Pentamidine, pentamidine, reference compound], the “Effect on ribonuclear foci (in words)” value in series [2] is reported as “significant reduction of ribonuclear foci”. In “in vitro”, this molecule yielded an IC50 at 18 h of 64 ± 12 µM.
For the molecule `N=C(N)c1cccc(OCCCCCCCOc2cccc(C(=N)N)c2)c1` [Compound 4], in series [1], the “Toxicity observed in the cell splicing assay (in words)” value is recorded as “very toxic over the range tested” and the “INSR mis-splicing rescue (in words)” value is recorded as “almost complete dose-dependent mis-splicing rescue at 25 μM”.
`N=C(N)c1ccc(OCCCCCCCOc2ccc(C(=N)N)cc2)cc1` [Heptamidine, heptamidine] came in with an IC50 at 18 h in series [3] of 15 ± 0.46 µM.
As for `N=C(N)c1ccc(-c2ccc(-c3ccc(C(=N)N)cc3)o2)cc1` [Compound 13, furamidine], in series [4], the “Concentration by which full TNNT2 mis-splicing reversal was achieved” value is at most 80 µM. In addition, in series [2], the “Effect on ribonuclear foci (in words)” value was “significant reduction of ribonuclear foci”. The “Reduction of nuclear foci per cell” value in series [2] (80 μM, vs transfected controls, n = 121, p < 0.05) was 89%. Also, the “Atp2a1 exon 22 inclusion” value in the series with Atp2a1 exon 22 splicing (10 mg/kg daily i.p. 7 days) was 64 ± 4%; in the series with Atp2a1 exon 22 splicing (20 mg/kg daily i.p. 7 days), 83 ± 4%. Further, the “Toxicity observed in the cell splicing assay (in words)” value in series [1] (HeLa DM1 cell model, qualitative) is “non-toxic over the range of rescue”. For the same molecule, the “INSR exon 11 inclusion in the absence of CUG960” value in series [5] amounted to 81± 4%. The “Toxicity in mice (in words)” value in series [6] is listed as “No toxicity was observed over the concentration range tested”.
